Assay results as given in the RNAGym collection of RNA variant scans (doi:10.1038/s41586-018-0170-7).

B1: tRNA (parent)
chain: GUUCCGUUGGCGUAAUGGUAACGCGUCUCCCUCCUAAGGAGAAGACUGCGGGUUCGAGUCCCGUACGGAACG

Variants of: B1
Test: yeast fitness, log relative to wild type (ln ratio); higher = fitter; tRNA-Arg(CCU), competitive growth, 37 C, 1 M NaCl
Procedure, shortened: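 Genotype fitness is expressed as the natural log of its generations over those of the wild type. Each pool of the tRNA-Arg(CCU) variant library, carried on a HIS3 centromeric plasmid in BY4742 lacking the chromosomal gene, came from one of two independent transformations and grew 4 generations in SC-HIS at 30 °C before ~6.5 generations (~26.5 h) in SC-HIS 1M NaCl at 37 °C. Generation numbers used OD-scaled log2 output/input frequencies from 125 bp paired-end Illumina sequencing, combined across replicates by inverse-variance weighting.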

Variant	yeast fitness (ln)
G1A U2G G6A C46U A69G A70U	-0.165
U2C C27U A43C C46U A69G A70G	-0.0239
U2C G6U C27U A43C C46U C66U C71U	-0.299
C27U C46U A69G A70U	-0.209
U2G G6A C27U C46U C66A A70U	-0.134
G1A U2G C66U A69G A70U C71U	-0.435
G6U C27U A70G	-0.302
G1A C27U C46U A70U C71U	-0.178
G6A A43C A69G C71U	-0.29
G1A U2G G6U A43C C46U C66A A70G	-0.178
U2C G6U C27U C66U C71U	-0.265
U2G G6A C27U A43C C66U	-0.113
G1A U2G G6A C27U A43C C46U C66U A70G	-0.216
G6A C27U A43C C46U C66A C71U	-0.328
G1A G6A A43C C46U C66A A70U C71U	-0.171
G1A C27U A43C A70U	-0.329
G6U C66A A69G	0.00209
U2C G6A C27U C46U C66U A69G A70U C71U	-0.289
G1A U2G C27U C46U	-0.0532
G1A U2G G6U C27U A43C C46U C66U A70U	-0.383
U2C G6A C27U C46U C66U A69G C71U	-0.271

Variant	yeast fitness (ln)
U2G G6U C46U C66U A69G A70G	-0.162
C46U A69G A70G	-0.0172
U2C G6A C27U C46U A70U	-0.0585
G1A G6A C27U A69G A70U C71U	-0.504
G1A U2C A69G A70G	-0.0537
G1A U2G G6U A43C C46U C66U	-0.271
G1A U2G G6A C27U C46U C66A A70G C71U	-0.282
U2C G6U A43C C46U C66U A69G C71U	-0.347
U2G C66A A70U	-0.157
G1A U2G G6U A70G C71U	-0.256
G1A G6U C27U A43C	-0.258
U2G A43C C46U A70U	0.00593
U2C G6A C66A A70U	-0.094
G1A U2G G6A C27U C46U A70U	-0.189
G6A A43C C46U C66U A69G C71U	-0.558
U2G C27U A69G A70G	-0.217
G6U C27U A69G A70U	-0.214
C46U A69G C71U	-0.00543
G6A A43C C46U C66A A70U	-0.119
U2G C27U A43C C46U C66U A69G A70U C71U	-0.395
C27U A69G	-0.0417

Variant	yeast fitness (ln)
U2C A43C C46U C66A A70G	-0.058
U2C G6U C27U A43C C46U C66U A70G	-0.304
U2G G6A C27U C46U	-0.0462
A43C C46U A70U C71U	-0.131
G1A A70U C71U	-0.0607
G1A U2G G6A A43C C46U A69G A70U C71U	-0.262
G1A G6A C27U C46U C66U A70U	-0.198
U2G G6A C27U C46U C66U A70U	-0.01
U2G C66A A69G A70U C71U	-0.291
U2C G6A A43C C46U A69G A70G	-0.241
U2C C27U C46U C66U A69G A70G C71U	-0.281
G1A U2G C27U C66U A70U C71U	-0.365
G6A A43C A69G A70G C71U	-0.305
G1A U2C G6A C27U A43C C71U	-0.295
U2G G6A C27U A43C C66A A69G A70U C71U	-0.548
G1A G6U C27U C66A A70U C71U	-0.369
G1A U2C G6A C66U A69G A70U	-0.0166
C46U C66U	-0.000909
U2G G6A C27U C46U C66A A69G A70G	-0.134
U2C C27U A43C C46U C66U A69G A70G	-0.303
G1A U2G C27U A43C C66A A70G C71U	-0.317

Variant	yeast fitness (ln)
G1A U2G G6A C27U A43C C66U A69G A70U	-0.387
U2C C27U C46U	-0.0168
G1A G6A C27U C66A C71U	-0.224
G6A A43C C66U A69G A70U	-0.3
G1A U2G C27U C46U C66U A69G A70U	-0.265
U2C G6U C46U A70G	-0.0195
G1A C27U A43C C66A A70G	-0.173
G1A U2G G6A C46U C66A A70G C71U	-0.185
U2C G6U C27U A43C C66U	-0.0999
U2C G6U C46U C66A A70U C71U	-0.121
U2G G6A A43C C46U A70U C71U	-0.118
U2G G6U C27U A43C A70U C71U	-0.324
G1A C27U A43C C46U A70G C71U	-0.153
G1A U2G G6U A43C A69G A70U C71U	-0.428
G1A U2G G6U C66U A69G A70U C71U	-0.553
G6U C27U A43C C46U C66U C71U	-0.355
U2G C27U C46U C66A A69G A70U C71U	-0.383
G6U A43C C46U C66A A70G C71U	-0.227
G1A U2G G6U C27U C46U C66U A70G	-0.437
G1A G6U C46U A69G A70U	-0.0951
